# High-throughput results (PubChem BioAssay)
# A1 inh = caspase 3/7 activation in MEF A1-2A-BIM cells, primary screen, A1 inhibitor project, cell-based, luminescence, HTS. caspase activation, % (concentration not given with the values). Caspase-Glo 3/7 luminescence, 3 h; percent of clofoctol response, vehicle zero. 330,000 tested, 0.066% active. AID 2462, 2010;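 active = over half of replicate activation scores above 10%, or exactly half above 10 with the replicate mean above 10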
# CHOP inhibitor = inhibitors of CHOP promoter induction, primary screen, cell-based, unfolded protein response, luciferase reporter | CHO-K1 CHOP-promoter luciferase, tunicamycin-induced, 15-18 h | inhibition, % at 10 µM | 220,000 tested, 3.8% active;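 active = compounds that reduced the stress-induced luciferase reporter signal by more than about 70% of percent inhibition, limit read from the data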;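 also: 0% = tunicamycin plus vehicle and 100% = wells without tunicamycin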
# UPR XBP1 act = activators of adaptive XBP1 UPR arm, primary screen, cell-based, CHO-XBP1 luciferase reporter, luminescence, uHTS | activation, % at 20 µM | IRE1-XBP1 UPR activation; percent of tunicamycin response, DMSO as zero | AID 463104, 2010 | 330,000 tested, 0.33% active;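 active = versus positive control, 20 µM dose yields 30% or more activation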;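 also: 100% = tunicamycin at 10 µg/mL and 0% = DMSO only wells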
#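 Assay system: IRE1-XBP1 luciferase reporter CHO line. Input: 1000 cells/well. Buffer or medium: F12 with 10% serum. Doses: 20 µM, 1% DMSO. Times: overnight seeding at 37 °C, 6 h compound treatment at 37 °C. Technique: Steady-Glo luciferase glow luminescence, 10 min after reagent addition.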
# CHOP UPR activ = activators of apoptotic CHOP UPR arm, primary screen, cell-based, CHO-CHOP luciferase reporter, luminescence, uHTS; activation, % at 10 µM; 330,000 tested, 0.34% active; UPR activation; percent of tunicamycin response over DMSO baseline;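 active = at 10 µM dose, activation of 40% or more, normalized to positive control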;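 also: 100% = tunicamycin at 10 µg/mL and 0% = DMSO alone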
#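 Test system: CHO CHOP reporter cells. Input: 500 CHO-CHOP cells per well. Medium: F12 with 10% FBS. Technique: luciferase luminescence. Measure: percent activation relative to tunicamycin control. Dosing: 10 µM compound, 0.5% DMSO. Timing: 16-18 h cell attachment, then 6 h compound exposure, 37 °C.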
# CHOP confirm = retest of CHOP induction inhibitors, confirmation, cell-based; inhibition, % at 10 µM; 2,100 tested, 45% active; shares compounds with CHOP inhibitor; AID 504437, 2011; CHO-CHOP promoter luciferase reporter, tunicamycin-induced, luminescence;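 active = mean of three repeat readings of reporter signal inhibition above a set limit, cut at about 70% in these data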;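 also: 0% = tunicamycin plus vehicle and 100% = wells lacking tunicamycin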
# The depositor's hits bear a star; u = inconclusive; x = no result shown. The entries come from a sample that favours hits as a whole.
SMILES,A1 inh,CHOP inhibitor,UPR XBP1 act,CHOP UPR activ,CHOP confirm
CCOc1ccc(N2C(=O)CC(Sc3nc(C)cc(C)n3)C2=O)cc1 (stereo not given),1,21,-1,0,x
CC1CCN(C(=O)CNC(=O)CNS(=O)(=O)c2ccccc2)CC1,0,x,-5,-1,x
Cc1ccc(NC(=O)CCc2nnc3ccc(NCc4ccco4)nn23)cc1,-1,x,-1,2,x
Cc1ccc(/C=C2\SC(=S)N(CCCC(=O)Nc3ccc(O)cc3)C2=O)cc1,0,100*,-1,-7,114*
Cc1c(C(=O)Nc2ccc(S(=O)(=O)N(C)C3CCN(C)CC3)cc2)oc2c(Cl)cccc12,-1,x,3,3,x
CCN(CC)c1ccc(/C=C2\C(=N)N3N=C(CC(=O)N4CCOCC4)SC3=NC2=O)cc1,-1,x,2,-1,x
COc1ccc(C(=O)NCC(=O)NCc2ccncc2)cc1,0,x,-1,-1,x
Cc1ccc(NC(=O)Nc2cccc([N+](=O)[O-])c2)nc1,-3,0,0,4,x
Cn1c2ccccc2c(=O)c2c(=O)n(C3CCCCC3)c(-c3cccs3)nc21,0,97*,17,-1,42
C=CCOC(=O)C1=C(C)NC(SCC(=O)Nc2ccccc2)=C(C#N)C1c1ccco1 (stereo not given),1,104*,-1,6,116*
Cc1cc(NC(=O)c2ccc3c(c2)C(=O)N(c2cccc(C)c2C)C3=O)no1,0,x,-7,0,x
O=C(CN1c2ccccc2Sc2ccccc21)NNC(=O)Nc1cccc(Cl)c1,1,103*,-1,2,118*
CC1CCN(c2nc3ccc(C(=O)O)cc3s2)CC1,-7,97*,-16,-11,108*
N#CC(c1ccccc1O)N1N=C(c2ccccc2)CC1c1ccccc1 (stereo not given),-1,97*,13,13,26
O=C1c2ccccc2C(=O)C12OC2c1ccc(Cl)cc1 (stereo not given),2,109*,-4,103*,-21
O=C1C(=O)c2ccc(-c3ccccc3)cc2-c2ccccc21,3,109*,-7,-9,140*
COc1cc(/C=N/N(C)c2ccccc2)cc(Cl)c1O,-1,97*,8,6,38
COc1ccc2[nH]c(=O)c(CN(C3CCCCC3)C(c3nnnn3Cc3ccco3)C(C)C)cc2c1 (stereo not given),0,102*,-2,-7,52
C/C(=N\NC(=O)C(=O)Nc1cc(C)ccc1C)c1ccncc1,0,18,1,1,x
Clc1ccc2[nH]c(-c3ccccc3)cc2c1,-2,104*,1,4,70*
CC(C)n1ncc2c(C(=O)Nc3cccc(S(=O)(=O)N(C)C)c3)cc(C3CC3)nc21,-1,x,2,0,x
Cc1cc(C)cc(OCc2ccc(C(=O)N3N=C(C(F)F)CC3(O)C(F)F)o2)c1 (stereo not given),u,102*,2,0,57
O=C(Nc1ccc(C(O)(C(F)(F)F)C(F)(F)F)cc1)c1ccc(Cl)c([N+](=O)[O-])c1,0,107*,3,3,117*
Cc1cc2c(cc1S(=O)(=O)NCCc1ccc(Cl)cc1)OCC(=O)N2,1,x,-2,1,x
CCOc1cc(CNc2ccc(O)cc2)ccc1OCc1ccc(Cl)cc1Cl,0,103*,-7,12,112*
SMILES,A1 inh,CHOP inhibitor,UPR XBP1 act,CHOP UPR activ,CHOP confirm
CCOC(=O)c1c(C)[nH]c(N=Nc2cccc(OC)c2)c1C,-2,64,2,2,x
CC(=O)N(c1ccccc1)C1CCCC1,1,18,-1,1,x
Cc1ccc(NC(=O)Cn2nnc(C(=O)Nc3ccc(C)c(C)c3)c2N)cc1,2,97*,4,2,45
COc1cc(Cl)ccc1OCc1cc(C(=O)NC(C)Cc2cccnc2)no1 (stereo not given),-1,x,-4,3,x
CCCn1c(=O)c(C(=O)NNS(=O)(=O)c2ccc(Cl)cc2)c(O)c2ccccc21,1,107*,-3,-1,-10
CCOC(=O)C(C)Oc1cccc2c(=O)n(CC(=O)Nc3ccc(OCC)cc3)ccc12 (stereo not given),0,106*,-2,-2,61
CCc1ccccc1N(C(=O)c1ccco1)C(C(=O)NC1CCCC1)c1cccnc1 (stereo not given),0,x,1,3,x
O=C(/C=C/c1cccc([N+](=O)[O-])c1)N1CCN(c2ccccn2)CC1,0,x,-7,-1,x
Cc1ccc(NC(=O)c2nc[nH]c2C(=O)N[C@@H](C)C(=O)OC(C)(C)C)cc1,0,97*,-2,-1,78*
CCC(=O)Nc1ccc2c(c1)nc(CCNC(=O)c1ccco1)n2C,-1,x,-2,2,x
Cc1ccc(NC(=O)CSc2nc3ccccc3c3nc(CCc4c(C)n[nH]c4C)nn23)cc1F,0,108*,28,3,79*
Cc1nn(C(C)(C)C)c(C)c1/C=N/OC(=O)Nc1ccc(Cl)cc1,-2,99*,-11,-10,117*
CC(C(=O)N1CCc2ccccc21)N1CCN(c2cccc(C(F)(F)F)c2)CC1 (stereo not given),0,x,4,-1,x
COc1cc(S(=O)(=O)Nc2ccc(C)cc2)ccc1N=Cc1c(C)[nH]n(-c2ccc(C)cc2)c1=O,-1,57,0,-1,x
COc1ccc2c(C)nc(Nc3nc(C)c(C)c(=O)[nH]3)nc2c1,0,99*,8,-1,106*
Cc1c(-c2cccc(Cl)c2)nc2ccccc2c1C(=O)OC/C(O)=C(\C#N)c1nc2ccccc2[nH]1,2,105*,16,0,47
O=C(CSc1nc(O)c(C2CCCCC2)c(=O)[nH]1)Nc1ccc(F)cc1,0,x,3,1,x
CCCN(CC(=O)Nc1cccc(S(N)(=O)=O)c1)CC(=O)Nc1ccc(F)c(F)c1F,u,0,0,2,x
CCc1nc2c(cnn2-c2ccc(Cl)cc2)c(=O)n1-c1ccc(OC)cc1,1,101*,5,1,88*
Oc1ccccc1N=N/C(=N/Nc1ccccc1O)c1ccccc1,0,x,-2,0,x
COc1ccc(C=C(c2nc3ccccc3s2)c2nc3ccccc3s2)cc1O,1,0,0,3,x
CCc1ccc(OCC(=O)NC(NC(=S)Nc2ccc(Cl)cc2)C(Cl)(Cl)Cl)cc1 (stereo not given),-1,102*,6,21,70*
CCOC(=O)/C(C#N)=C\c1cccnc1,0,-1,-2,-1,x
O=c1ccc2cc(S(=O)(=O)N3CCN(c4ccc(Cl)cc4)CC3)ccc2o1,-1,x,-6,-2,x
O=c1cc(-c2c(F)c(F)c(F)c(F)c2F)oc2c(F)c(F)c(F)c(F)c12,2,109*,-5,-9,124*
Cc1noc(NS(=O)(=O)c2ccc(NC(=O)c3cccc(S(=O)(=O)Nc4ccccc4F)c3)cc2)c1C,1,x,-1,1,x
CCn1c(=O)cc(OCC(=O)N2CCCCCC2)c2ccccc21,0,1,2,-2,x
O=C1c2cccc3cccc(c23)C(=O)N1OS(=O)(=O)c1ccc(Cl)cc1,1,63,-5,-4,x
